Assay results: ChEMBL document CHEMBL1122229, “alpha-adrenoreceptor reagents. 1. Synthesis of some 1,4-benzodioxans as selective presynaptic alpha 2-adrenoreceptor antagonists and potential antidepressants” (J Med Chem, 1983)
The source made the active and inactive calls. No cut-off for these calls is given here.

Assays:
[1] = target: T1, Adrenergic receptor alpha-1 (Rattus norvegicus) (UniProt P15823+P23944+P43140); experiment: In vitro postsynaptic agonist potency at alpha-1 adrenergic receptor in rat anococcygeus muscle relative to phenylephrine; IA means inactive.; format: functional, tissue-based
T1 sequence (P15823 whole entry, looked up): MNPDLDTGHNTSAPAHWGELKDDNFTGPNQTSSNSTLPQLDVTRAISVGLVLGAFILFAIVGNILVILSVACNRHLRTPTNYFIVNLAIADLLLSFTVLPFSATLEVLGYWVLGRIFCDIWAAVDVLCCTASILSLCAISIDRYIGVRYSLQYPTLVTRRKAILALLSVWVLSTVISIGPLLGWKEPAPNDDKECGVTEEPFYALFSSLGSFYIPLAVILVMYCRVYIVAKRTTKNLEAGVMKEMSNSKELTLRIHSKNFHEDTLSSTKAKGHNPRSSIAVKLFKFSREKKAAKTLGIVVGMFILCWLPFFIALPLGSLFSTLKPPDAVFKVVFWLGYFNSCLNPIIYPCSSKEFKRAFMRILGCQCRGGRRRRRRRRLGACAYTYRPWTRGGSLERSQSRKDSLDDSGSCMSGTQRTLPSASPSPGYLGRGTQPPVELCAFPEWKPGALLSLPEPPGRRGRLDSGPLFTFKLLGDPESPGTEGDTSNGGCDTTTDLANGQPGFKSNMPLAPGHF
T1 sequence (P23944 whole entry, looked up): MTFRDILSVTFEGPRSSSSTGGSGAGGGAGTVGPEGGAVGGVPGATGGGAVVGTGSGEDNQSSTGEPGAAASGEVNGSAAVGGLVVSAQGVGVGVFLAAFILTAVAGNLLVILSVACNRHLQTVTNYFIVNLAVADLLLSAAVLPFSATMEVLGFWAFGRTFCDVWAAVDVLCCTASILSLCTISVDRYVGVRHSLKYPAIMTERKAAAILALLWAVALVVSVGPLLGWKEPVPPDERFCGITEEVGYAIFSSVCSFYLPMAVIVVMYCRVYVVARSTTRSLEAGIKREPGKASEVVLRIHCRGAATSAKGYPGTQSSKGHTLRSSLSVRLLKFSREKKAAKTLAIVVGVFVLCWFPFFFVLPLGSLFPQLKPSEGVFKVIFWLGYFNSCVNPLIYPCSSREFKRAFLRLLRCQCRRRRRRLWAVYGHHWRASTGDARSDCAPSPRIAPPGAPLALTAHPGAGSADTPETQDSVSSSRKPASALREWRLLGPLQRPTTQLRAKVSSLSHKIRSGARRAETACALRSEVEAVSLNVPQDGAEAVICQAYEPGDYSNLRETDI
T1 sequence (P43140 whole entry, looked up): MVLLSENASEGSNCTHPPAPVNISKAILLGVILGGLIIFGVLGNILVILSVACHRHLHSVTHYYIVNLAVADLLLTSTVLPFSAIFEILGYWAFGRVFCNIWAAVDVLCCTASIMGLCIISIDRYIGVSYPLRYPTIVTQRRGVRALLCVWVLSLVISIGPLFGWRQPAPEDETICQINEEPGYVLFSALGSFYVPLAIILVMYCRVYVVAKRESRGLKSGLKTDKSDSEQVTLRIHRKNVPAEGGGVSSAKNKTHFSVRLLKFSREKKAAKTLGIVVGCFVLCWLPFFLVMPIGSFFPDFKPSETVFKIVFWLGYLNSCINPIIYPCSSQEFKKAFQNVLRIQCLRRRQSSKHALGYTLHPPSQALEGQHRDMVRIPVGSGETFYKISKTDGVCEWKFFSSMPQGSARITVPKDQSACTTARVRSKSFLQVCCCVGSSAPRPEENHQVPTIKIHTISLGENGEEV
How it was run: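 Rat anococcygeus muscle (male Sprague–Dawley rats, 200–250 g) suspended at 0.5 g initial tension in a 50-mL organ bath. […] Standard dose-response curves were run before and after the analogue's curve.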

[2] = test system: Alpha-2 adrenergic receptor (Rattus norvegicus); experiment: In vitro presynaptic agonist potency at Alpha-2 adrenergic receptor in rat or mouse vas deferens relative to clonidine; IA means inactive
[3] = In vitro antagonism at Alpha-2 adrenergic receptor in rat or mouse vas deferens relative to RX781094.; format: functional
How it was run: (§1)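 Prostatic half of vas deferens from male Sprague–Dawley rats (200–250 g; Krebs, 30 °C, 95% O2/5% CO2, 0.1 Hz, 3-ms, 40 V) or from mice (magnesium-free Krebs, 100–140 V). Tension 0.5 g; isometric twitch recording. […] The concentration giving 50% reversal of the inhibition was compared with standard 5 in the same tissue.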

[4] = target: T1, Adrenergic receptor alpha-1 (Rattus norvegicus); experiment: In vitro postsynaptic antagonist potency at alpha-1 adrenergic receptor in rat anococcygeus relative to compound 5 (RX781094); format: functional
[5] = target: T1, Adrenergic receptor alpha-1 (Rattus norvegicus); experiment: In vitro postsynaptic antagonist potency at alpha-1 adrenergic receptor in rat anococcygeus relative to compound 5 (RX781094); AG means compound is agonist.; format: functional; settings: filed as agonist
[6] = target: T1, Adrenergic receptor alpha-1 (Rattus norvegicus); experiment: In vitro postsynaptic agonist potency at alpha-1 adrenergic receptor in rat anococcygeus muscle relative to phenylephrine; format: functional, tissue-based
[7] = target: T2, Adenosine receptor A2b (Rattus norvegicus) (UniProt P29276); experiment: In vitro presynaptic agonist potency at Alpha-2 adrenergic receptor in rat or mouse vas deferens relative to clonidine; format: functional, tissue-based
T2 sequence (whole entry): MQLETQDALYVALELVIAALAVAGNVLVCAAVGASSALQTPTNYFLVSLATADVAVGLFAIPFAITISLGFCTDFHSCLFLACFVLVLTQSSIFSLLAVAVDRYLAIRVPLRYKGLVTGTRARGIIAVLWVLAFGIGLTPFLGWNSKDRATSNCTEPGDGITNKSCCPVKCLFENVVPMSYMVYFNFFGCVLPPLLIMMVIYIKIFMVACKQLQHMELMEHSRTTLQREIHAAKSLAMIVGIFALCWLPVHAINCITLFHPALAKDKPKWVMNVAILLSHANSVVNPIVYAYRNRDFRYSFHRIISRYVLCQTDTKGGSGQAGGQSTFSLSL
How it was run: (§2)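 Field-stimulated rat or mouse vas deferens under 0.5 g tension, at 0.1 Hz with 3-ms pulses, 30 °C, gassed with 95% O2/5% CO2. Contractions were recorded isometrically. Standard dose-response curves were run before and after each analogue curve. Potency was expressed relative to the standard in the same experiment.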

[8] = target: T1, Adrenergic receptor alpha-1 (Rattus norvegicus); experiment: In vitro postsynaptic antagonist potency at alpha-1 adrenergic receptor in rat anococcygeus relative to compound 5 (RX781094); IA means compound is inactive.; format: functional
[9] = target: T3, Adrenergic receptor alpha-2 (Rattus norvegicus) (UniProt P22086+P19328+P22909); experiment: In vitro presynaptic agonist potency at alpha-2 adrenergic receptor in rat or mouse vas deferens relative to clonidine; format: functional, tissue-based; how it was run: as §2
T3 sequence (P19328 whole entry, looked up): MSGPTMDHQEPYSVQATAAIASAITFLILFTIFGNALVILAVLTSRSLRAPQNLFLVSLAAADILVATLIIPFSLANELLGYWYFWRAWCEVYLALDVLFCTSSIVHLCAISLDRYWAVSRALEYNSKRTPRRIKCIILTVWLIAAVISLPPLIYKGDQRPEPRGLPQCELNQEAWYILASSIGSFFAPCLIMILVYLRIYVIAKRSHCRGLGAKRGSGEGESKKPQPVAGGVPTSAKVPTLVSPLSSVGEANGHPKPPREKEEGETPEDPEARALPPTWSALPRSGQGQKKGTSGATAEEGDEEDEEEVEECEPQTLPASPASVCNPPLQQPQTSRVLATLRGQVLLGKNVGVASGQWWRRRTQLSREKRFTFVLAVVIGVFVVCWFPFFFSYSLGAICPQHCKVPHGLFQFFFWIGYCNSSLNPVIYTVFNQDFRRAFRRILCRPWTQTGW
T3 sequence (P22086 whole entry, looked up): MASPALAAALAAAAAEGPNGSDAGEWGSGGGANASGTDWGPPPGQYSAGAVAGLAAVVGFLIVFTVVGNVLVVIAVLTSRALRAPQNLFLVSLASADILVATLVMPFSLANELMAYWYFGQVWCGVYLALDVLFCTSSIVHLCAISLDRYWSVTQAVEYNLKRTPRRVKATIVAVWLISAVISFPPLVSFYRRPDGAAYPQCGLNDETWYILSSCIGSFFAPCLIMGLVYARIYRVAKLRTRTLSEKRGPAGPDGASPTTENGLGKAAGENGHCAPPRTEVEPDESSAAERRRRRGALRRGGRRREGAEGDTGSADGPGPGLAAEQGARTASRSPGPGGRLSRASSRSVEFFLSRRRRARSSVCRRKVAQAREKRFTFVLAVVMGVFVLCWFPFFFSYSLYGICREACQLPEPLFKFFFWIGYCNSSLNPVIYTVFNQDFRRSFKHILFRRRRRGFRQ
T3 sequence (P22909 whole entry, looked up): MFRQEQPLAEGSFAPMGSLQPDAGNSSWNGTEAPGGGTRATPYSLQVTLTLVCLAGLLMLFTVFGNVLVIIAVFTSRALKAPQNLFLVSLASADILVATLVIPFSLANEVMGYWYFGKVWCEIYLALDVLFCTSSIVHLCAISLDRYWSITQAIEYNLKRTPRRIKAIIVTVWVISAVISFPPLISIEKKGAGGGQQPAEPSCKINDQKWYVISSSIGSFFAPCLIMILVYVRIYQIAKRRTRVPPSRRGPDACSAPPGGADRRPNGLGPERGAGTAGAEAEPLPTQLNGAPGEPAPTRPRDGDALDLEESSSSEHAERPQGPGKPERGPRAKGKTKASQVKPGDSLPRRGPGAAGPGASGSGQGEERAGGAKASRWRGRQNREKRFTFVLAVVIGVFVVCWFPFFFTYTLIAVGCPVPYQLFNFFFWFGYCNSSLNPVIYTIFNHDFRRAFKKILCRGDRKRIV

[10] = test system: Alpha-2 adrenergic receptor (Rattus norvegicus); experiment: In vitro presynaptic agonist potency at alpha-2 adrenergic receptor in rat or mouse vas deferens relative to clonidine; IA means inactive
[11] = target: T2, Adenosine receptor A2b (Rattus norvegicus); experiment: In vitro presynaptic agonist potency at Alpha-2 adrenergic receptor in rat or mouse vas deferens relative to clonidine; IA means inactive; format: functional, tissue-based; how it was run: as §2
[12] = test system: Alpha-2 adrenergic receptor (Rattus norvegicus); experiment: In vitro presynaptic agonist potency at alpha-2 adrenergic receptor in rat or mouse vas deferens relative to clonidine; Inactive
[13] = target: T1, Adrenergic receptor alpha-1 (Rattus norvegicus); experiment: Ratio of presynaptic antagonist potency to postsynaptic antagonist potency; format: functional
[14] = target: Adrenergic receptor alpha-2 (Homo sapiens) (UniProt P08913+P18825+P18089); experiment: In vitro presynaptic antagonist potency at Alpha-2 adrenergic receptor in rat or mouse vas deferens relative to compound 5 (RX781094); format: functional, tissue-based; how it was run: as §1
[15] = target: T1, Adrenergic receptor alpha-1 (Rattus norvegicus); experiment: In vitro postsynaptic antagonist potency at alpha-1 adrenergic receptor in rat anococcygeus. Taken as standard; format: functional
[16] = target: T3, Adrenergic receptor alpha-2 (Rattus norvegicus); experiment: In vitro presynaptic agonist potency at alpha-2 adrenergic receptor in rat or mouse vas deferens relative to clonidine; IA means inactive; format: functional, tissue-based
How it was run: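 Field-stimulated rat or mouse vas deferens (Krebs, 30 °C, 95% O2/5% CO2, 3-ms pulses at 0.1 Hz) with isometric twitch recording. […] Standard dose-response curves were run before and after the analogue's curve.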

[17] = target: T2, Adenosine receptor A2b (Rattus norvegicus); experiment: In vitro presynaptic antagonist potency at alpha-2 adrenergic receptor in rat or mouse vas deferens; IA means inactive; format: functional; how it was run: as §1
[18] = target: T1, Adrenergic receptor alpha-1 (Rattus norvegicus); experiment: In vitro postsynaptic antagonist potency at alpha-1 adrenergic receptor in rat anococcygeus.; format: functional
[19] = test system: Alpha-1 adrenergic receptor (Rattus norvegicus); experiment: In vitro postsynaptic agonist potency at alpha-1 adrenergic receptor in rat anococcygeus.

| SMILES | Agonist potency [1] | Antagonist potency [3] | Antagonist potency [4] | Agonist potency [6] | Agonist potency [9] | also measured |
| --- | --- | --- | --- | --- | --- | --- |
| N/C(=N\CC(=O)O)C1COc2ccccc2O1 (configuration not stated) | inactive | <0.0003 | < 0.023 |  |  | Agonist potency [2]: inactive |
| Cc1cccc2c1OCC(C1=NCCN1)O2 (configuration not stated) |  | 0.13 |  | 1 |  | Antagonist potency [5]: Agonist; Agonist potency [7]: 0.1 |
| Nc1noc(C2COc3ccccc3O2)n1 (configuration not stated) | inactive |  |  |  | 0.0001 | Antagonist potency [8]: inactive; Antagonist potency [10]: inactive |
| CC(C)c1cccc2c1OCC(C1=NCCN1)O2 (configuration not stated) |  |  | 1 | 0.5 | 0.1 | Antagonist potency [11]: inactive |
| COc1cc2c(cc1OC)OC(C1=NCCN1)CO2 (configuration not stated) | inactive |  | 0.05 |  |  | Agonist potency [12]: inactive; Selectivity [13]: 0.3; Antagonist potency [14]: 0.015 |
| c1ccc2c(c1)OCC(C1=NCCN1)O2 (configuration not stated) | inactive |  |  |  |  | Antagonist potency [15]: 1; Agonist potency [16]: inactive |
| Brc1cc2c(cc1Br)OC(C1=NCCN1)CO2 (configuration not stated) |  | 0.001 | 0.1 | 0.02 |  | Agonist potency [2]: inactive; Selectivity [13]: 0.01 |
| COc1ccccc1OCC1=NCCN1 |  |  |  | 10 | 0.001 | Antagonist potency [8]: inactive; Antagonist potency [10]: inactive |
| Oc1cc2c(cc1O)OC(C1=NCCN1)CO2 (configuration not stated) |  |  |  |  | 0.0006 | Antagonist potency [17]: inactive; Antagonist potency [18]: > 6; Agonist potency [19]: 0.018 |
